In ChEMBL document CHEMBL1156927, “New pterocarpanquinones: synthesis, antineoplasic activity on cultured human malignant cell lines and TNF-alpha modulation in human PBMC cells” (Bioorg Med Chem, 2010):
Values belong to the molecule of their own block, whether it stands above or below them. The source made the active and inactive calls. The rule behind the calls is not given here.

How the values were obtained:
HL-60 = assay: Growth inhibition of human HL60 cells after 72 hrs by MTT assay; assay type: functional, cell-based; settings: HL-60, 72 h
How it was run: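 2 × 10⁴ cells/mL seeded in drug-free medium or medium with a range of compound concentrations, 72 h at 37 °C, 5% CO₂. MTT read-out: 3 h incubation, formazan dissolved in DMSO, A490. IC50 = concentration inhibiting growth by 50%. Mean of three independent experiments, triplicate wells.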

K562 = assay: Growth inhibition of human K562 cells after 24 to 72 hrs by MTT assay; assay type: functional, cell-based
How it was run: (§1)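 Leukemic lines in medium with 50 µM β-mercaptoethanol, 25 mM Hepes pH 7.4, antibiotics and 10% heat-inactivated FCS (Daudi 20% FCS; Lucena-1 kept with 60 nM vincristine to maintain MDR phenotype). Cells exposed to compound for 24, 48 or 72 h. Viability by MTT: 3 h at 37 °C, DMSO solubilisation, absorbance at 490 nm.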

PBMC [1] = assay: Antiinflammatory activity in human PBMC assessed reduction of LPS-stimulated TNFalpha production at 25 uM after 2 hrs by ELISA; assay type: functional, cell-based
How it was run: (§2)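 PBMC at 10⁶ cells/mL stimulated with 2 µg/mL E. coli 055:B5 LPS for 2 h at 37 °C, 5% CO₂, co-incubated with vehicle (0.5% DMSO in RPMI 1640) or compound at several concentrations. TNF-α measured in supernatants. Three experiments, mean ± SEM.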

[2] = Toxicity in LPS-stimulated human PBMC cells assessed as cell viability at 100 uM; assay type: cell-based
PBMC [3] = assay: Growth inhibition of phytohemagglutinin-activated human PBMC cells after 24 to 72 hrs by MTT assay; assay type: cell-based
[4] = Growth inhibition of human K562-Lucena 1 cells after 24 to 72 hrs by MTT assay; assay type: functional; how it was run: as §1
NCI-H460 = assay: Growth inhibition of human H460 cells after 72 hrs by MTT assay; assay type: functional, cell-based; settings: NCI-H460, 72 h
How it was run: (§3)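 Adherent lung cancer cells allowed to attach 24 h, then exposed to compound. 2 × 10⁴ cells/mL in drug-free or compound-containing medium, 72 h at 37 °C, 5% CO₂. MTT added, 3 h at 37 °C, formazan dissolved in DMSO, absorbance at 490 nm. IC50 from three independent experiments, each concentration in triplicate.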

[5] = Growth inhibition of human GLC4 cells after 72 hrs by MTT assay; assay type: functional, cell-based; settings: GLC4, 72 h; how it was run: as §3
Daudi = assay: Growth inhibition of human Daudi cells after 24 to 72 hrs by MTT assay; assay type: functional, cell-based; how it was run: as §1
Raji = assay: Growth inhibition of human Raji cells after 24 to 72 hrs by MTT assay; assay type: functional, cell-based; how it was run: as §1
Jurkat = assay: Growth inhibition of human Jurkat cells after 24 to 72 hrs by MTT assay; assay type: functional, cell-based; how it was run: as §1
A549 = assay: Growth inhibition of human A549 cells after 72 hrs by MTT assay; assay type: functional, cell-based; settings: A549, 72 h; how it was run: as §3
PBMC [6] = assay: Antiinflammatory activity in human PBMC assessed inhibition of LPS-stimulated TNFalpha production at 100 uM after 2 hrs by ELISA; assay type: functional; how it was run: as §2

IC50 (HL-60): 4.87 µM
IC50 (K562): 5.7 µM
SMILES: O=C1C2=C(C(=O)c3ccccc31)[C@H]1Oc3ccc(Br)cc3[C@H]1CO2 (racemic)

IC50 (NCI-H460): 12.9 µM
IC50 (HL-60): 2 µM
IC50 (Daudi): 3.1 µM
IC50 (K562): 1.67 µM
IC50 (Raji): 3.32 µM
IC50 (Jurkat): 6.77 µM
IC50 (A549): 11.2 µM
SMILES: O=C1C2=C(C(=O)c3ccccc31)[C@H]1Oc3ccccc3[C@H]1CO2 [PTEROCARPANQUINONE]
inhibition (PBMC [1]): Active
viability at 100 µM [2]: > 70%
IC50 (PBMC [3]): > 20 µM
IC50 [4]: 2.75 µM
IC50 [5]: 5.17 µM
inhibition at 100 µM (PBMC [6]): 100%

IC50 (HL-60): 0.4 µM
IC50 (K562): 3.48 µM
SMILES: O=C1C2=C(C(=O)c3ccccc31)[C@H]1Oc3ccc([N+](=O)[O-])cc3[C@H]1CO2 (racemic)

IC50 (K562): 2.18 µM
SMILES: COc1cc2c(cc1O)[C@H]1COC3=C(C(=O)c4ccccc4C3=O)[C@H]1O2 (racemic)

IC50 (HL-60): 2.1 µM
IC50 (K562): 2.95 µM
SMILES: O=C1C2=C(OC[C@@H]3c4cc5c(cc4O[C@H]23)OCO5)C(=O)c2c1ccc(O)c2O

IC50 (HL-60): 4.87 µM
IC50 (K562): 6.77 µM
SMILES: O=C1C2=C(C(=O)c3ccccc31)[C@H]1Oc3ccc(Cl)cc3[C@H]1CO2 (racemic)

IC50 (Daudi): 0.45 µM
IC50 (K562): 0.47 µM
SMILES: CO[C@@]12[C@H](COC(N)=O)C3=C(C(=O)C(C)=C(N)C3=O)N1C[C@@H]1N[C@@H]12 [MITOMYCIN]
IC50 (PBMC [3]): 4.03 µM
IC50 [4]: 2.75 µM
